Measurements: ChEMBL document CHEMBL1125450, “Synthesis and in vitro characterization of novel amino terminally modified oxotremorine derivatives for brain muscarinic receptors” (J Med Chem, 1992)

Legend:
[1] = molecular target: T1, Muscarinic acetylcholine receptor M1 (Rattus norvegicus, UniProt P08482); test: Compound was evaluated for its binding affinity towards M1 receptor in rat cortex
T1 sequence (P08482 whole entry): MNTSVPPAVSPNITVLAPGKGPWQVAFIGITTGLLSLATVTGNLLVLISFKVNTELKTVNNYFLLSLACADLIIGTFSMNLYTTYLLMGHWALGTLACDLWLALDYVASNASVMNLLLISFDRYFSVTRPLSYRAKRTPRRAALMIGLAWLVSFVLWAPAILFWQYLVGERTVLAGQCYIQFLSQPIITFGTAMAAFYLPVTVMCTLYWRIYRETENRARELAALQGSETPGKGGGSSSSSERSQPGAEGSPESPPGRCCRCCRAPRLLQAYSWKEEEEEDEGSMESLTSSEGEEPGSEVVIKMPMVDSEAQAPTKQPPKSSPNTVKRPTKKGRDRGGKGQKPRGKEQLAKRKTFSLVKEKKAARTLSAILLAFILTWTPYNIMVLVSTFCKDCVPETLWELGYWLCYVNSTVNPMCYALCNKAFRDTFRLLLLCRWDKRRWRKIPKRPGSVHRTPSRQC

[2] = molecular target: T2, Muscarinic acetylcholine receptor M2 (Rattus norvegicus, UniProt P10980); test: Compound was evaluated for its binding affinity towards M2 receptor in rat brainstem; type: tissue-based, Brain
T2 sequence (P10980 whole entry): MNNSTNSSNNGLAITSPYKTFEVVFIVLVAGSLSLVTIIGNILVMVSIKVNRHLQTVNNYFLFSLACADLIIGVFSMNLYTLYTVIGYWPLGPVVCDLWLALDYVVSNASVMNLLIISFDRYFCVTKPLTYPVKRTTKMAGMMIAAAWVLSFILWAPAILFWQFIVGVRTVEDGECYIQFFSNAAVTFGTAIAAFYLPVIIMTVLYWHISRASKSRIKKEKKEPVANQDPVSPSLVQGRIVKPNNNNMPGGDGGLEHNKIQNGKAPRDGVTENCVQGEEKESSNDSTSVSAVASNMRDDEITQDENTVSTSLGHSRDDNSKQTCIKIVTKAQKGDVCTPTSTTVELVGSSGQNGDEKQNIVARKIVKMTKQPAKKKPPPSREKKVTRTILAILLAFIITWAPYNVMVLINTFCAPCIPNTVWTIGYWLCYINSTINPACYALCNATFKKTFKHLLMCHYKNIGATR

[3] = molecular target: T2, Muscarinic acetylcholine receptor M2; test: Compound was evaluated for its binding affinity towards muscarinic acetylcholine receptor M2 in rat brainstem; type: tissue-based, Brain
Procedure, shortened: (§1)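 Rat pons-medulla homogenised 1:200 w/v in 50 mM sodium phosphate, pH 7.4; 0.5 mg tissue with 0.2 nM [3H]QNB and varying unlabeled ligand, 75 min at 25 °C. IC50 corrected to Ki by Cheng-Prusoff.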

[4] = molecular target: T1, Muscarinic acetylcholine receptor M1; test: Compound was evaluated for its binding affinity towards muscarinic acetylcholine receptor in rat cortex
Procedure, shortened: (§2)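 Rat fronto-parietal cortex homogenised 1:200 w/v in 50 mM Na-K phosphate, pH 7.4; 0.5 mg tissue competed against [3H]pirenzepine (6 nM) for 1 h at 25 °C, filtered on polyethylenimine-treated GF/B. Nonspecific binding with 10 µM atropine. IC50 converted to Ki by Cheng-Prusoff.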

[5] = molecular target: T3, Muscarinic acetylcholine receptor M1 (Rattus norvegicus) (UniProt P08482); test: Intrinsic activity against Muscarinic acetylcholine receptor M1 in rat cortex (activity expressed as % response of that produced by carbachol); type: functional
T3 sequence (whole entry): T1 sequence (P08482 whole entry)
Procedure, shortened: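 Dissociated male Sprague-Dawley rat cortex, rejuvenated in oxygenated Krebs-Henseleit (final step with 10 mM Li+), labeled 60 min at 37 °C with [3H]inositol. Compound at 1 mM added for 60 min under 95% O2/5% CO2; [3H]inositol 1-phosphate isolated on Dowex. Response scaled to 1 mM carbachol PI hydrolysis (100%).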

[6] = molecular target: T4, Muscarinic acetylcholine receptor M2 (Rattus norvegicus) (UniProt P10980); test: Intrinsic activity against muscarinic acetylcholine receptor M2 in rat striatum (activity expressed as % response of that produced by carbachol); type: functional, tissue-based
T4 sequence (whole entry): T2 sequence (P10980 whole entry)
Procedure, shortened: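 Dissociated rat striatum prelabeled 45 min at 37 °C with [3H]adenine, then 30 min with 1.5 mM IBMX before 10 µM forskolin plus 100 µM compound for 10 min; stopped with TCA, [3H]cAMP by ion-exchange columns. Inhibition of cAMP scaled to that of 100 µM carbachol (100%).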

[7] = molecular target: T1, Muscarinic acetylcholine receptor M1; test: Compound was evaluated for its binding affinity towards Muscarinic acetylcholine receptor M1 in rat cortex; procedure, shortened: as §2
[8] = molecular target: T2, Muscarinic acetylcholine receptor M2; test: Compound was evaluated for its binding affinity towards Muscarinic acetylcholine receptor M2 in rat brainstem; type: tissue-based, Brain; procedure, shortened: as §1

SMILES | Ki [1] | Ki [2] | Ki [3] | Ki [4] | Response [5] | further results
O=C1CCCN1CC#CC[C@H]1CCCN1 | 3.07 µM | 2.46 µM |  |  |  | 
CN1CCCC[C@H]1CC#CCN1CCCC1=O | 5.38 µM | 7.06 µM |  |  |  | 
O=C1CCCN1CC#CCN1CCCC1 [OXOTREMORINE] |  |  | 0.084 µM | 0.196 µM | 13.7% | 
CCN(C)CC#CCN1CCCC1=O |  |  | 0.813 µM | 2.69 µM | 2.75% | Response [6]: 91.6%
O=C1CCCN1CC#CCN1CCC1 |  |  | 0.0274 µM | 2.25 µM | 46.2% | Response [6]: 105%
O=C1CCCN1CC#CC[C@H]1CCCCN1 | 3.03 µM | 0.636 µM |  |  |  | 
CN1CCC[C@H]1CC#CCN1CCCC1=O | 10.5 µM | 10.8 µM |  |  |  | 
CN1CCCC[C@@H]1CC#CCN1CCCC1=O | 1.2 µM | 3.66 µM |  |  |  | 
O=C1CCCN1CC#CC[C@@H]1CCCN1 | 40.5 µM | 5.64 µM |  |  |  | 
CN(C)CC#CCN1CCCC1=O |  |  |  |  |  | Ki [7]: 15.9 µM; Ki [8]: 0.926 µM
CNCC#CCN1CCCC1=O |  |  | 38.1 µM | 65.5 µM | 5.7% | Response [6]: 36.3%
CN1CCC[C@@H]1CC#CCN1CCCC1=O | 5.46 µM | 5.86 µM |  |  |  | 
O=C1CCCN1CC#CC[C@@H]1CCCCN1 | 27.6 µM | 15.8 µM |  |  |  | 
